Measurements from ChEMBL document CHEMBL1123978, “Synthesis and antineoplastic evaluation of 1,4-bis(aminoalkanamido)-9,10-anthracenediones” (J Med Chem, 1988).
Converted amounts (≈) assume the structure as drawn. One block for each compound: values may come before it.

Legend:
L1210 = experiment: Effective concentration required to inhibit by 50% the growth of L1210 cells; assay type: functional, cell-based; conditions: Mus musculus
Method in brief: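 Mouse L1210 leukemia cells were grown in RPMI 1640 with 5% fetal calf serum, penicillin and streptomycin at 37 °C in humidified air–5% CO2, and seeded at 5 × 10⁴ cells/mL. Compounds dissolved in 50% ethanol were added at four concentrations. EC50 is the concentration giving 50% growth inhibition after 48 h, measured by cell protein content.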

HeLa = experiment: Effective concentration required to inhibit by 50% the growth of HeLa S3 cells; assay type: functional, cell-based; conditions: Homo sapiens
Method in brief: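 HeLa S3 cultures were given compounds dissolved in water, at final concentrations of 0.005–5 μg/mL in the incubation medium. EC50 is the concentration that inhibited the increment of cellular protein by 50%, read from dose-response curves.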

P338 [1] = experiment: Survivor recorded on day 4 after day of first injection as a measure of drug toxicity(dose 25 mg/kg); 6/6; assay type: functional, Mus musculus
P338 [2] = experiment: Survivor recorded on day 4 after day of first injection as a measure of drug toxicity(dose 3.12 mg/kg); 6/6; assay type: functional, Mus musculus
P338 [3] = experiment: Survivor recorded on day 4 after day of first injection as a measure of drug toxicity(dose 12.5 mg/kg); 6/6; assay type: functional, Mus musculus
P338 [4] = experiment: Ratio of medium survival time expressed as percent of untreated controls(dose 25 mg/kg); assay type: functional, Mus musculus
Method in brief: (§1)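 BDF1 mice inoculated ip on day 0 with 10^6 P388 lymphocytic leukemia cells. Drug given ip on days 1–5 following NCI protocols, at the dose stated. Eight mice per treatment group. Mean survival time was computed per group, and % T/C = (MST treated/MST control) × 100.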

P338 [5] = experiment: Ratio of medium survival time expressed as percent of untreated controls(dose 3.12 mg/kg); assay type: functional, Mus musculus; method in brief: as §1
P338 [6] = experiment: Ratio of medium survival time expressed as percent of untreated controls(dose 12.5 mg/kg); assay type: functional, Mus musculus; method in brief: as §1
P338 [7] = experiment: Survivor recorded on day 4 after day of first injection as a measure of drug toxicity(dose 6.25 mg/kg); 6/6; assay type: functional, Mus musculus
P338 [8] = experiment: Ratio of medium survival time expressed as percent of untreated controls(dose 6.25 mg/kg); assay type: functional, Mus musculus; method in brief: as §1
P338 [9] = experiment: Survivor recorded on day 4 after day of first injection as a measure of drug toxicity(dose 6.25 mg/kg); 8/8; assay type: functional, Mus musculus
P338 [10] = experiment: Ratio of medium survival time expressed as percent of untreated controls(dose 1.5 mg/kg); assay type: functional, Mus musculus; method in brief: as §1
P338 [11] = experiment: Survivor recorded on day 4 after day of first injection as a measure of drug toxicity(dose 12.5 mg/kg); 8/8; assay type: functional, Mus musculus
P338 [12] = experiment: Survivor recorded on day 4 after day of first injection as a measure of drug toxicity(dose 25 mg/kg); 8/8; assay type: functional, Mus musculus
P338 [13] = experiment: Ratio of medium survival time expressed as percent of untreated controls(dose 50 mg/kg); assay type: functional, Mus musculus; method in brief: as §1
P338 [14] = experiment: Survivor recorded on day 4 after day of first injection as a measure of drug toxicity(dose 1.5 mg/kg); 8/8; assay type: functional, Mus musculus
P338 [15] = experiment: Survivor recorded on day 4 after day of first injection as a measure of drug toxicity(dose 3.12 mg/kg); 8/8; assay type: functional, Mus musculus
P338 [16] = experiment: Survivor recorded on day 4 after day of first injection as a measure of drug toxicity(dose 50 mg/kg); 8/8; assay type: functional, Mus musculus
P338 [17] = experiment: Ratio of medium survival time expressed as percent of untreated controls (dose 3.12 mg/kg); assay type: functional, Mus musculus; method in brief: as §1
P338 [18] = experiment: Ratio of medium survival time expressed as percent of untreated controls (dose 25 mg/kg); Toxic; assay type: functional, organism-based; set-up: dose 25 mg/kg; conditions: Mus musculus, at 25 mg/kg
P338 [19] = experiment: Survivor recorded on day 4 after day of first injection as a measure of drug toxicity (dose 25 mg/kg); 6/8; assay type: functional, Mus musculus
P338 [20] = experiment: Survivor recorded on day 4 after day of first injection as a measure of drug toxicity (dose 1.6 mg/kg); 8/8; assay type: functional, Mus musculus
P338 [21] = experiment: Ratio of medium survival time expressed as percent of untreated controls (dose 6.25 mg/kg); assay type: functional, Mus musculus; method in brief: as §1
P338 [22] = experiment: Survivor recorded on day 4 after day of first injection as a measure of drug toxicity (dose 50 mg/kg); 0/8; assay type: functional, Mus musculus
P338 [23] = experiment: Survivor recorded on day 4 after day of first injection as a measure of drug toxicity (dose 3.12 mg/kg); 8/8; assay type: functional, Mus musculus
P338 [24] = experiment: Survivor recorded on day 4 after day of first injection as a measure of drug toxicity (dose 6.25 mg/kg); 8/8; assay type: functional, Mus musculus
P338 [25] = experiment: Survivor recorded on day 4 after day of first injection as a measure of drug toxicity (dose 12.5 mg/kg); 8/8; assay type: functional, Mus musculus
P338 [26] = experiment: Ratio of medium survival time expressed as percent of untreated controls (dose 12.5 mg/kg); assay type: functional, Mus musculus; method in brief: as §1
P338 [27] = experiment: Ratio of medium survival time expressed as percent of untreated controls (dose 1.6 mg/kg); assay type: functional, Mus musculus; method in brief: as §1
P338 [28] = experiment: Survivor recorded on day 4 after day of first injection as a measure of drug toxicity (dose 40 mg/kg); 8/8; assay type: functional, Mus musculus
P338 [29] = experiment: Ratio of medium survival time expressed as percent of untreated controls (dose 10 mg/kg); assay type: functional, Mus musculus; method in brief: as §1
P338 [30] = experiment: Survivor recorded on day 4 after day of first injection as a measure of drug toxicity (dose 20 mg/kg); 8/8; assay type: functional, Mus musculus
P338 [31] = experiment: Ratio of medium survival time expressed as percent of untreated controls (dose 20 mg/kg); assay type: functional, Mus musculus; method in brief: as §1
P338 [32] = experiment: Ratio of medium survival time expressed as percent of untreated controls(dose 40 mg/kg); Toxic; assay type: functional, organism-based; set-up: dose 40 mg/kg; conditions: Mus musculus, at 40 mg/kg; method in brief: as §1
P338 [33] = experiment: Ratio of medium survival time expressed as percent of untreated controls (dose 2.5 mg/kg); assay type: functional, Mus musculus; method in brief: as §1
P338 [34] = experiment: Ratio of medium survival time expressed as percent of untreated controls (dose 5 mg/kg); assay type: functional, Mus musculus; method in brief: as §1
P338 [35] = experiment: Survivor recorded on day 4 after day of first injection as a measure of drug toxicity (dose 2.5 mg/kg); 8/8; assay type: functional, Mus musculus
P338 [36] = experiment: Ratio of medium survival time expressed as percent of untreated controls(dose 1.25 mg/kg); assay type: functional, Mus musculus; method in brief: as §1
P338 [37] = experiment: Survivor recorded on day 4 after day of first injection as a measure of drug toxicity (dose 10 mg/kg); 8/8; assay type: functional, Mus musculus
P338 [38] = experiment: Survivor recorded on day 4 after day of first injection as a measure of drug toxicity (dose 5 mg/kg); 8/8; assay type: functional, Mus musculus
P338 [39] = experiment: Survivor recorded on day 4 after day of first injection as a measure of drug toxicity(dose 1.25 mg/kg); 8/8; assay type: functional, Mus musculus

SMILES: O=C1c2c(O)ccc(O)c2C(=O)c2c(NCCNCCO)ccc(NCCNCCO)c21 [MITOXANTRONE]
EC50 (L1210): > 5 µg/mL
EC50 (HeLa): 0.55 µg/mL (≈ 1.24 µM)

EC50 (L1210): 2.26 µg/mL (≈ 5.53 µM)
EC50 (HeLa): 0.39 µg/mL (≈ 0.955 µM)
SMILES: CN(C)CC(=O)Nc1ccc(NC(=O)CN(C)C)c2c1C(=O)c1ccccc1C2=O

SMILES: O=C1c2ccccc2C(=O)c2c(NCCNCCO)ccc(NCCNCCO)c21 [AMETANTRONE]
Survival (P338 [1]): 6
EC50 (L1210): 1.77 µg/mL (≈ 4.29 µM)
Survival (P338 [2]): 6
EC50 (HeLa): 0.17 µg/mL (≈ 0.412 µM)
Survival (P338 [3]): 6
T/C (P338 [4]): 200%
T/C (P338 [5]): 190%
T/C (P338 [6]): 300%
Survival (P338 [7]): 6
T/C (P338 [8]): 210%

EC50 (L1210): > 5 µg/mL
EC50 (HeLa): 1.41 µg/mL (≈ 3.2 µM)
SMILES: O=C(CNCCO)Nc1ccc(NC(=O)CNCCO)c2c1C(=O)c1ccccc1C2=O

SMILES: CNCC(=O)Nc1ccc(NC(=O)CNC)c2c1C(=O)c1ccccc1C2=O
Survival (P338 [9]): 8
T/C (P338 [10]): 100%
EC50 (L1210): 0.79 µg/mL (≈ 2.08 µM)
Survival (P338 [11]): 8
EC50 (HeLa): 0.14 µg/mL (≈ 0.368 µM)
T/C (P338 [4]): 100%
Survival (P338 [12]): 8
T/C (P338 [13]): 111%
Survival (P338 [14]): 8
T/C (P338 [5]): 100%
T/C (P338 [6]): 100%
Survival (P338 [15]): 8
Survival (P338 [16]): 8
T/C (P338 [8]): 111%

SMILES: CN(C)CCC(=O)Nc1ccc(NC(=O)CCN(C)C)c2c1C(=O)c1ccccc1C2=O
T/C (P338 [17]): 91%
T/C (P338 [18]): Toxic
Survival (P338 [19]): 6
EC50 (L1210): 0.36 µg/mL (≈ 0.825 µM)
Survival (P338 [20]): 8
T/C (P338 [21]): 100%
Survival (P338 [22]): 0
EC50 (HeLa): 0.05 µg/mL (≈ 0.115 µM)
Survival (P338 [23]): 8
Survival (P338 [24]): 8
Survival (P338 [25]): 8
T/C (P338 [26]): 100%
T/C (P338 [27]): 91%

SMILES: CNCCC(=O)Nc1ccc(NC(=O)CCNC)c2c1C(=O)c1ccccc1C2=O
Survival (P338 [28]): 8
T/C (P338 [29]): 130%
Survival (P338 [30]): 8
EC50 (L1210): 1.28 µg/mL (≈ 3.13 µM)
T/C (P338 [31]): 120%
T/C (P338 [32]): Toxic
T/C (P338 [33]): 120%
EC50 (HeLa): 0.08 µg/mL (≈ 0.196 µM)
T/C (P338 [34]): 130%
Survival (P338 [35]): 8
T/C (P338 [36]): 110%
Survival (P338 [37]): 8
Survival (P338 [38]): 8
Survival (P338 [39]): 8
